Consider eight compounds from ChEMBL document CHEMBL1148284, “Antagonist analogue of 6-[3'-(1-adamantyl)-4'-hydroxyphenyl]-2-naphthalenecarboxylic acid (AHPN) family of apoptosis inducers that effectively blocks AHPN-induced apoptosis but not cell-cycle arrest” (2004).

Active and inactive are the calls of the source. The rule behind the calls is not given here.

Usually Inhibition stands for the change of the read-out against control, counted positive when it falls. Low values mean a weak effect, high ones a strong effect.

Assay [1] relates to NCI-H460. In words: Suppression of H460 lung cancer cell apoptosis induced by 1E-6M 5-Cl-AHPN; From 34% to 9%. It counts as functional, Homo sapiens. A digest of the protocol: (§1)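 H460 and LNCaP cells (RPMI 1640, 10% FCS) treated 36 h with 1.0 × 10^-6 M inducer alone or with 1.0 × 10^-6 M antagonist. Cells trypsinized, fixed in 3.7% paraformaldehyde, stained with DAPI (50 µg/mL), and apoptotic nuclear morphology scored by fluorescence microscopy. Apoptosis = apoptotic/total cells × 100.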

For assay [2], the system named is HL-60. In words: Induction of apoptosis in HL60R leukemia cells after 24 hr r treatment at 0.1E-6M. It counts as functional, Homo sapiens. The procedure, abridged:
(§2)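 Cells exposed to agonist in medium with 0.1% Me2SO vehicle: HL-60R for 24 h, MDA-MB-231 for 96 h. Cells fixed and stained with acridine orange; apoptotic nuclei scored by nuclear fragmentation in 200-cell fields. Percent apoptosis is the average of triplicates.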

The test system of assay [3] is HL-60. In words: Induction of apoptosis in HL60R leukemia cells after 24 hr r treatment at 1E-6M. It counts as functional, Homo sapiens. The procedure, abridged:
as §2

Assay [4] has as its system MDA-MB-231. In words: Induction of apoptosis in MDA-MB-231 breast cancer cells after 96 hr at 0.5E-6M. It counts as functional, Homo sapiens. A digest of the protocol:
as §2

Assay [5] relates to MDA-MB-231. In words: Induction of apoptosis in MDA-MB-231 breast cancer cells after 96 hr at 1E-6M. It counts as functional, Homo sapiens. The procedure, abridged:
as §2

The subject of the next assay is LNCaP. As to the kind of experiment: Suppression of LNCaP prostate cancer cell apoptosis induced by 1E-6M 5-Cl-AHPN; From 31% to 15%. It counts as functional, Homo sapiens. A digest of the protocol:
as §1

The target of assay [6] is T1, Retinoic acid receptor alpha (Homo sapiens) (UniProt P10276).
T1 sequence (whole entry): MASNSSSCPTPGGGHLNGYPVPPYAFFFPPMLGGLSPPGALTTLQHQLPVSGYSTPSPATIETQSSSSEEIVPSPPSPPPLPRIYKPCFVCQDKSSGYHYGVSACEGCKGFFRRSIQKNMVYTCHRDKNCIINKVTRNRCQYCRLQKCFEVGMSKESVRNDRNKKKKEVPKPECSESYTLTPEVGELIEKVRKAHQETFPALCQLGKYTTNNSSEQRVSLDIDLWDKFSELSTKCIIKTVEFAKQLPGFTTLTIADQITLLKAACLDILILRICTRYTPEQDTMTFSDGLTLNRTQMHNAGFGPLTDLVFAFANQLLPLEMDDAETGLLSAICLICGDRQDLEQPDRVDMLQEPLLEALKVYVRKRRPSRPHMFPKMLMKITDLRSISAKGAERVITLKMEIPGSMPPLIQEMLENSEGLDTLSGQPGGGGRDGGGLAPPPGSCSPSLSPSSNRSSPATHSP
In words: Transcriptional activation in CV-1 cells expressing RAR alpha at 1E-6M. It counts as functional, cell-based. Conditions: Cercopithecidae. A digest of the protocol: (§3)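 CV-1 cells in DMEM with 10% FCS, calcium-precipitate transfected with (TREpal)2-tk-CAT plus RAR expression vector and β-gal vector. After 20 h, switched to 5% charcoal-stripped FCS and treated 24 h. CAT activity normalized to β-gal and expressed relative to 1.0 × 10^-6 M trans-RA as 100%.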

The target of assay [7] is T2, Retinoic acid receptor beta (Homo sapiens) (UniProt P10826).
T2 sequence (whole entry): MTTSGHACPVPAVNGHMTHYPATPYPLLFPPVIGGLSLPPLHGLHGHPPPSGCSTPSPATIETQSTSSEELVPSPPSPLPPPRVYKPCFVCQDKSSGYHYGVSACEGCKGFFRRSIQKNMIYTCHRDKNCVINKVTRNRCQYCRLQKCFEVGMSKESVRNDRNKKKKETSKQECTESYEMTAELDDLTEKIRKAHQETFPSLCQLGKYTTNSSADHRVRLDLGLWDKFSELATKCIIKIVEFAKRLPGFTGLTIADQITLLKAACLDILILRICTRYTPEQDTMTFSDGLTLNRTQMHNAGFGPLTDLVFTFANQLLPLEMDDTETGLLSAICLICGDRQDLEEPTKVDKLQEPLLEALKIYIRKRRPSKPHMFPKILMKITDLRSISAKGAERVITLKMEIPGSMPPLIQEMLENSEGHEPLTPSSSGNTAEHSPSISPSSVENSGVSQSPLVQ
As to the kind of experiment: Transcriptional activation in CV-1 cells expressing RAR beta at 1E-6M. It counts as functional, cell-based. Particulars: Cercopithecidae.

Assay [8] deals with T3, Retinoic acid receptor gamma (Homo sapiens) (UniProt P13631).
T3 sequence (whole entry): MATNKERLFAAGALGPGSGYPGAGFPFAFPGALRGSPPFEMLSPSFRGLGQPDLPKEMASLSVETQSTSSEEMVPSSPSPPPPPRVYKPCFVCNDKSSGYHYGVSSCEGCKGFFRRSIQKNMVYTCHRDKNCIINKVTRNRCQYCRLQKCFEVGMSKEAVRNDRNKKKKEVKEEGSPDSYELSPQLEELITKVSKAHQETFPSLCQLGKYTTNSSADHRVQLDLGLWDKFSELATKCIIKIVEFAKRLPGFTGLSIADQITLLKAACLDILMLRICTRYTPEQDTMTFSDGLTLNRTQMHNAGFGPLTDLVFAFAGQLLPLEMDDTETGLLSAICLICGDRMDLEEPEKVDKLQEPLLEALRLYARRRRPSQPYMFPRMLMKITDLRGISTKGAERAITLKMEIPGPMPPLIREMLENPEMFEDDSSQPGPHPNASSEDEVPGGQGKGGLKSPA
In words: Transcriptional activation in CV-1 cells expressing RAR gamma at 1E-6M. It counts as functional, cell-based. Conditions: Cercopithecidae. A digest of the protocol: as §3

The test system of assay [9] is NCI-H460. As to the kind of experiment: Inhibition of H460 cell proliferation after 144 hr treatment at 0.1E-6M. It counts as functional, Homo sapiens. The procedure, abridged: (§4)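 H460 lung cancer cells grown in RPMI 1640 with 10% FCS and treated 144 h (0.1% Me2SO vehicle). Nuclei stained with DAPI and scored under fluorescence microscopy. Value is the average of triplicates.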

The test system of assay [10] is NCI-H460. As to the kind of experiment: Inhibition of H460 cell proliferation after 144 hr treatment at 1E-6M. It counts as functional, Homo sapiens. A digest of the protocol:
as §4

The next assay relates to BT-20. As to the kind of experiment: Inhibition of BT-20 breast cancer cell proliferation at 1E-7 M; Inhibitory activity. It counts as functional, cell-based. Conditions: Homo sapiens.
The subject of a further assay is MCF7. In words: Inhibition of MCF-7 cell proliferation at 1E-7M; Inhibitory activity. It counts as functional, cell-based. Particulars: Homo sapiens.
For a further assay, the system named is MDA-MB-468. In words: Inhibition of MDA-MB-468 cell proliferation at 0.5E-6M; Inhibitory activity. Particulars: Homo sapiens. It counts as functional, cell-based. A digest of the protocol:
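MDA-MB-468 cells (1.0 × 10^5) seeded in DMEM/F12 with 5% FBS; after 24 h, 0.5 × 10^-6 M agent added, with or without 2.0 × 10^-6 M antagonist. Incubated 72 h, then proliferation read by colorimetric assay relative to the agent-alone control. Triplicates, 0.1% Me2SO.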

Assay [11] addresses T4, Retinoic acid receptor RXR-alpha (Homo sapiens) (UniProt P19793).
T4 sequence (whole entry): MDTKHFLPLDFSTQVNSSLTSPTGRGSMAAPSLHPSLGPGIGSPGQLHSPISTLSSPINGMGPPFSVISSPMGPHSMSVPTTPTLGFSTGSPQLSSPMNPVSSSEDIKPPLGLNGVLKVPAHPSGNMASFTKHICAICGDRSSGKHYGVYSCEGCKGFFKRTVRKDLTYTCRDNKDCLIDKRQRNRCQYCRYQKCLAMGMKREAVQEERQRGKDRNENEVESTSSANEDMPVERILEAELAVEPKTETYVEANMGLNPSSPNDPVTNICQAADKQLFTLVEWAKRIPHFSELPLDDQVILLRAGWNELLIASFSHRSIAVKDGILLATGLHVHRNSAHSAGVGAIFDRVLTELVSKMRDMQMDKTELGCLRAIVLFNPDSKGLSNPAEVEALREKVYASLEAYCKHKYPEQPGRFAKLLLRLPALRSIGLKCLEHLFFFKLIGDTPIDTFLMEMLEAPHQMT
As to the kind of experiment: Displacement of [3H]9-cis-RA from Retinoic acid receptor RXR-alpha LBD. A digest of the protocol: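 Bacterially expressed receptor LBDs (RARs as GST fusions, RXRα as His6 fusion; about 1.0 × 10^-8 M) incubated with 1.0 × 10^-9 M [11,12-3H2]9-cis-RA (43 Ci/mmol), with or without 1.0 × 10^-9 M unlabeled competitor. Bound and free radioligand separated by Sephadex G-50 gel filtration; mean ± SEM of three independent experiments.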
Background: Displacement assays read how much labelled ligand stays bound in the presence of the test substance.

Regarding `CC(=O)NCCCOc1cc(/C=C/C(=O)O)ccc1-c1ccc(O)c(C23CC4CC(CC(C4)C2)C3)c1`, the Suppression worked out at 9% with NCI-H460 [1] and 15% in the assay on LNCaP. The Apoptosis in the assay on HL-60 [2] is reported as 0%; with HL-60 [3], 0%; in the assay with MDA-MB-231 [4], 0%; in the assay on MDA-MB-231 [5], 1%.

As to `O=C(O)/C=C/c1ccc(-c2ccc(O)c(C34CC5CC(CC(C5)C3)C4)c2)cc1` [ADAROTENE], the Transcriptional activation was found to be 8% in assay [6], 85% in assay [7] and 103% in assay [8]. Moreover, the Apoptosis is 90% in the assay with HL-60 [2], 98% with HL-60 [3], 53% in the assay on MDA-MB-231 [4] and 58% in the assay with MDA-MB-231 [5].

As to `CCOc1cc(/C=C/C(=O)O)ccc1-c1ccc(O)c(C23CC4CC(CC(C4)C2)C3)c1`, the Inhibition came to 14% in the assay with NCI-H460 [9] and 52% in the assay with NCI-H460 [10]. In addition, the Apoptosis in the assay with HL-60 [2] came out at 0%; with HL-60 [3], 29%.

On to `O=C(O)c1ccc2cc(-c3ccc(O)c(C45CC6CC(CC(C6)C4)C5)c3)ccc2c1` [O-DEMETHYLATED ADAPALENE], for which the Transcriptional activation was found to be 21% in assay [6], 78% in assay [7] and 88% in assay [8]. The Inhibition in the assay with NCI-H460 [9] is recorded as 20%; with NCI-H460 [10], 80%. In addition, the Apoptosis in the assay with HL-60 [2] came out at 78%; with HL-60 [3] it was 98%; in the assay with MDA-MB-231 [4] it was 26%; in the assay with MDA-MB-231 [5], 46%.

Turning to `Cc1c(-c2ccc(O)c(C34CC5CC(CC(C5)C3)C4)c2)ccc2cc(C(=O)O)ccc12`, the inhibition result in the assay with BT-20 and with MCF7 was “Inhibitory activity” each time. In addition, the Apoptosis with HL-60 [2] came to 29%; in the assay on HL-60 [3], 70%; in the assay on MDA-MB-231 [4] it was 14%.

With `Cc1cc(/C=C/C(=O)O)ccc1-c1ccc(O)c(C23CC4CC(CC(C4)C2)C3)c1`, the Apoptosis was 10% in the assay on HL-60 [2], 95% with HL-60 [3], 5% in the assay on MDA-MB-231 [4] and 30% in the assay on MDA-MB-231 [5].

As for `O=C(O)/C=C/c1ccc(-c2ccc(O)c(C34CC5CC(CC(C5)C3)C4)c2)c(Cl)c1`, the Apoptosis with HL-60 [2] amounted to 51%; with HL-60 [3], 94%; in the assay on MDA-MB-231 [4], 31%; with MDA-MB-231 [5], 43%. Further, the inhibition entry in the assay with MDA-MB-468 is “Active”. This compound gave a Displacement in assay [11] of 16%.

In the case of `O=C(O)c1ccc2c(Cl)c(-c3ccc(O)c(C45CC6CC(CC(C6)C4)C5)c3)ccc2c1`, the Inhibition in the assay with NCI-H460 [9] is given as 56%; with NCI-H460 [10], 71%. Further, the Apoptosis in the assay with HL-60 [2] was determined as 62%; in the assay with HL-60 [3] it was 94%; in the assay on MDA-MB-231 [4], 21%; in the assay with MDA-MB-231 [5], 41%.
